Screening results: PubChem, Broad Institute
A selection: hits, their analogues and other compounds. The true share with any hit is near 2.5%.
E-selectin induc: induces E-selectin expression in human endothelial cells; P16581; HUVEC E-selectin immunofluorescence imaging; normalized: neutral wells 0, TNF-alpha wells 100; activation, % at 7.58 µM; 0.37% of 260,000 active;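 active = mean E-selectin-positive cell signal at least 10% of the positive control, reached in at least 60% of replicates, without over 20% cell loss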
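System: HUVEC / Compound: single concentration / Signal: immunofluorescence imaging / Read-out: percent E-selectin-positive cells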
FGF22 binding: shifts melting point of recombinant human FGF22; Q9HCT0; AID 651658; activity (Tm shift, normalised), % at 9.99 µM; recombinant FGF22 thermal shift, SYPRO orange fluorescence; percent of sucrose octasulfate shift, DMSO zero; 1.5% of 340,000 active;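 active = mean Tm shift, scaled 0 neutral to 100 positive control, at about 1.3% or above, every replicate too, limit read from the data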
Target sequence (Q9HCT0 whole entry, looked up): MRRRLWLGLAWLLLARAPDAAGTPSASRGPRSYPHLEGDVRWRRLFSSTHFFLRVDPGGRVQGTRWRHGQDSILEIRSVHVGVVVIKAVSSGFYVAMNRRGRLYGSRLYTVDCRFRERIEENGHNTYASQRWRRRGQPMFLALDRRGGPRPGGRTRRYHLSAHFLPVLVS
S100A4 inh HTS: blocks human S100A4 binding to myosin IIA peptide; S100A4/TAMRA-MyoIIA peptide fluorescence polarization; inhibition, % at 10.7 µM; 0.14% of 360,000 active; AID 652163;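 active = mean inhibition of at least 70% across replicates, with every replicate also reaching that level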
Target sequence (P26447 whole entry, looked up): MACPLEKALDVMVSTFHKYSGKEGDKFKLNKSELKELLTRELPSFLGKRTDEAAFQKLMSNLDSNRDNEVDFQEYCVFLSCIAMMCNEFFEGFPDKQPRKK
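assay system = human S100A4 monomer with TAMRA-labelled myosin IIA peptide | also added = labelled myosin peptide probe, 5 nM | incubation = 5 min between mix addition and reading | control set = DMSO and TFP controls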
SIRT5 block: inhibitors of human sirtuin-5 desuccinylase | Q9NXA8 | Purified SirT5, succinyl-peptide AMC, trypsin-coupled fluorescence | inhibition, % at 15 µM | 1.1% of 330,000 active | AID 652115; in the data active = inhibition above about 15%
Target sequence (Q9NXA8 whole entry, looked up): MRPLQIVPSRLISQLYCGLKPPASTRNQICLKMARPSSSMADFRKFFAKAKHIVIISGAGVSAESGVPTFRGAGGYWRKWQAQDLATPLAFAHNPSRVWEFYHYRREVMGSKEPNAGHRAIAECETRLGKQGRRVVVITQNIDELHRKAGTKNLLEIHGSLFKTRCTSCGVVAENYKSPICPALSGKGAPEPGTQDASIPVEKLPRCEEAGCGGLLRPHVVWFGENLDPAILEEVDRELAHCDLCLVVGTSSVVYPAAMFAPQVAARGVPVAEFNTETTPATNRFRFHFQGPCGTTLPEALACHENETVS
miR-122 sensor: miR-122 inhibition in Huh7 cells. AID 602342. Huh7 miR-122 Renilla luciferase sensor, 48 h; neutral wells = 0, positive control = 100. 0.3% of 340,000 active. activation (reporter increase), % at 12.5 µM;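 active = mean replicate activation score at least 90 and every replicate individually at or above 90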;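 also: higher luciferase means less miR-122 activity so hits act as miR-122 inhibitors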
Starred values were filed as active, the others as inactive; ? = inconclusive; nt = not tested or not shown; [ ] = dose if it differs, or a comment.

SMILES | E-selectin induc | FGF22 binding | S100A4 inh HTS | SIRT5 block | miR-122 sensor
O=C(N[C@H]1CC[C@@H](CC(=O)N2CCC(Cc3ccccc3)CC2)O[C@@H]1CO)c1cnccn1 | 0 | 0 | 5 | -5 | nt
C[C@@H]1CN([C@H](C)CO)C(=O)Cc2cc(NC(=O)Nc3ccc(C(F)(F)F)cc3)ccc2O[C@H]1CN(C)S(=O)(=O)c1ccccc1 | 2 | 0 | -6 | 13 | nt
Nc1[nH]c(C(=O)c2ccccc2)c(-c2ccc(Cl)c(F)c2)c1C(=O)NCCc1c[nH]c2ccccc12 | 1 | 0 | -15 | 39* | nt
Cn1cccc1/C=C1\SC(=Nc2ccccc2)NC1=O | -2 | 0 | 3 | 1 | -7
CCOc1ccc2nc(N3C(=O)CNC3=S)sc2c1 | nt | 0 | -2 | -5 | nt
Cc1ccc(O)c(NC(=S)NC(=O)/C=C/c2ccco2)c1 | nt | 43* | -4 | -1 | 11
CCOc1ccccc1NC(=O)CN1c2cccc3cccc(c23)S1(=O)=O | 0 | 0 | -6 | 19* | nt
O=C(/C=C/c1ccc(F)cc1)c1cc(Br)ccc1O | 0 | 0 | -2 | 16* | 15
COc1cccc(NC(=O)CN(C)C(C)C(=O)Nc2ccc(S(=O)(=O)N3CCOCC3)cc2)c1 (centres undefined) | nt | 0 | -3 | -1 | nt
Cc1ccc(S(=O)(=O)Nc2ccc(N(C)C)cc2)cc1 | nt | 0 | -14 | 112* | 6
CCCC(=O)Nc1ccc2c(c1)OC[C@H](C)N(C(=O)c1cnccn1)C[C@H](C)[C@H](OC)CN(C)C2=O | 1 | 0 | 3 | -3 | nt
O=C(c1cccc(F)c1)N1CCCC(C(=O)N2CCCCCC2)C1 (centres undefined) | nt | 0 | -1 | 27* | -1
O=C(N/N=C/c1cccs1)c1cc(-c2ccc3ccccc3c2)n[nH]1 | nt | nt | nt | nt | -1
COc1ccc2c3c([nH]c2c1)[C@H](CO)N(Cc1ccccc1Cl)CC31CCN(C(C)=O)CC1 | -1 | 0 | nt | nt | nt
Cc1ccc(NC(=O)CSc2ccccc2)cc1S(=O)(=O)N1CCOCC1 | 1 | 0 | -4 | -3 | 9
CNC[C@@H]1Oc2cc(C#Cc3cccnc3)ccc2S(=O)(=O)N([C@@H](C)CO)C[C@H]1C | 0 | 0 | -2 | 3 | -4[16.7 µM]
COC(=O)c1cc(NC(=O)/C=C/c2ccccc2)ccc1O | nt | 43* | 0 | 3 | nt
COCCNC(=O)Cc1c(C)c2c(cc(C)c3c(C)coc32)oc1=O | 0 | 0 | -2 | -13 | -8
COc1ccc(S(=O)(=O)Nc2ccc3c(c2)C(=O)N([C@H](C)CO)C[C@@H](C)[C@@H](CN(C)S(=O)(=O)c2ccccc2)O3)cc1 | 0 | -1 | 4 | 2 | 15[16.7 µM]
CC(C)NC(=O)N(C)C[C@@H]1Oc2ccc(NS(=O)(=O)c3ccc(F)cc3)cc2C(=O)N([C@@H](C)CO)C[C@H]1C | 0 | 0 | -3 | -4 | -5[16.7 µM]
Cc1noc(C)c1S(=O)(=O)Nc1ccc2c(c1)CC(=O)N([C@@H](C)CO)C[C@@H](C)[C@@H](CN(C)C)O2 | 0 | 0 | -2 | -2 | -3[16.7 µM]
COCC(=O)N1[C@H](CO)[C@H](c2ccccc2)[C@@H]1CNC(=O)c1ccccn1 | 0 | -1 | 1 | 15* | 108*[16.7 µM]
O=[N+]([O-])c1cccc(/C=N\N=C2c3ccccc3-c3ccccc32)c1O | nt | 0 | 0 | 1 | nt
C=CCNCC(=O)N1N=C(c2ccc3ccccc3c2)CC1c1ccc(OC)cc1 (centres undefined) | nt | 43* | 1 | 1 | nt
COc1ccc(C(=O)N2CCN(S(=O)(=O)c3ccc(C)cc3C)CC2)cc1S(=O)(=O)N1CCOCC1 | 0 | 0 | 0 | -1 | 2
SMILES | E-selectin induc | FGF22 binding | S100A4 inh HTS | SIRT5 block | miR-122 sensor
CNC[C@H]1Oc2ncc(C3=CCCC3)cc2C(=O)N([C@@H](C)CO)C[C@H]1C | 0 | nt | nt | nt | 2[16.7 µM]
CCC(SC1=N/C(=C/c2ccccc2)C(=O)N1c1ccccc1)C(=O)Nc1cc(C)on1 (centres undefined) | 1 | 0 | 1 | -3 | 341*
O=C1CN(CCN2CC(=O)N(Cc3ccccc3)C(=O)C2)CC(=O)N1Cc1ccccc1 | 0 | 44* | 0 | nt | -1
O=C(NCc1nnc2c3ccccc3c(-c3ccccc3)nn12)c1ccccc1Cl | nt | 44* | -6 | 1 | -2
C[C@@H]1CN([C@H](C)CO)C(=O)c2cc(NS(=O)(=O)c3ccc(Cl)cc3)ccc2O[C@@H](C)CCCCO[C@H]1CN(C)Cc1ccc(C(F)(F)F)cc1 | 0 | -1 | 10 | 10 | -16[16.7 µM]
CS(=O)(=O)Nc1cccc(NC(=O)c2cccc3c(-c4ccc(F)c(F)c4)coc23)c1 | ? | 0 | 2 | 15* | 5
COc1ccc(S(=O)(=O)Nc2ccc3c(c2)CC(=O)N([C@H](C)CO)C[C@@H](C)[C@@H](CN(C)Cc2ccc(C(=O)Nc4ccccc4N)cc2)O3)cc1 | 0 | 0 | -10 | 6 | -2[16.7 µM]
CNC[C@H]1[C@@H](c2ccc(C#CCC3CCCC3)cc2)[C@@H](CO)N1C(=O)C1CCC1 | 0 | nt | -2 | 5 | nt
CC(C)c1ccc(NC(=O)CNCC(c2ccccc2)N(C)C)cc1 (centres undefined) | nt | 1 | 1 | 17* | 1
CS(=O)(=O)N(CC(=O)N1CCCCC1)Cc1ccccc1 | nt | 0 | -4 | 17* | 1
COc1ccc2c3c(n(C)c2c1)[C@@H](CO)N(C(=O)c1ccncc1)CC31CN(C(C)=O)C1 | 0 | nt | 1 | -1 | nt
Nc1cc(S(=O)(=O)c2ccc(O)c(N)c2)ccc1O | 4 | 0 | 8 | 16* | nt
O=C(/C=C/c1ccc(Br)cc1)c1ccc(NC(=O)c2ccco2)cc1 | nt | nt | nt | nt | -9
CN(C1CCCC1)C1CCN(C(=O)CNC(=O)/C=C/c2ccc(F)cc2)CC1 | 0 | 0 | -2 | -2 | -16
Cc1ccc(S(=O)(=O)Nc2ccc3c(c2)CC(=O)N([C@@H](C)CO)C[C@@H](C)[C@@H](CN(C)Cc2ccc(Oc4ccccc4)cc2)O3)cc1 | -1 | -1 | 2 | 18* | -10[16.7 µM]
COc1ccc(S(=O)(=O)Nc2ccc3c(c2)C(=O)N([C@H](C)CO)C[C@H](C)[C@@H](CN(C)Cc2ccc(C(F)(F)F)cc2)OCCCC[C@H](C)O3)cc1 | 1 | 0 | -8 | 15 | 12[16.7 µM]
Cc1ccc(NC(=O)c2nc(S(=O)(=O)Cc3ccccc3C)ncc2Cl)cc1C | 0 | 0 | -1 | 16* | 15
C[C@@H]1CN([C@@H](C)CO)C(=O)Cc2cc(NS(C)(=O)=O)ccc2O[C@H]1CN(C)Cc1ccncc1 | 440* | 0 | 2 | -2 | -11[16.7 µM]
O=C(c1cccnc1)N1CCCCN2[C@H](CO)[C@H](c3ccc(C#Cc4ccccc4)cc3)[C@H]2C1 | nt | nt | nt | nt | 5[16.7 µM]
NS(=O)(=O)c1ccc(CCNC(=S)NC2CCCC2)cc1 | -1 | 0 | -1 | -1 | nt
COCc1cc(C)nc(OCC(=O)N/N=C/c2cccc(OC)c2)c1C#N | nt | nt | nt | nt | 1
C[C@@H]1CN([C@@H](C)CO)C(=O)c2cccc(NC(=O)c3nc4ccccc4s3)c2O[C@H]1CN(C)Cc1ccccc1 | 4 | nt | nt | nt | 9[16.7 µM]
NC(=S)NN=C1CCCCCCCCC1 | 0 | 0 | 27 | -4 | nt
